Experimental data published in ChEMBL document CHEMBL3286150, “Discovery of PF-5190457, a Potent, Selective, and Orally Bioavailable Ghrelin Receptor Inverse Agonist Clinical Candidate” (ACS Med Chem Lett, 2014).
Activity calls are given as the source filed them. The calls are words filed in the database; no cut-off is given here.

Experiments:
[1] = target: T1, Muscarinic acetylcholine receptor M2 (Homo sapiens) (UniProt P08172); assay: Antagonist activity at muscarinic M2 receptor (unknown origin) expressed in CHO-K1 CHRM2 beta-arrestin cells assessed as inhibition of oxotremorine S-induced effect after 90 mins; assay type: cell-based
T1 sequence (whole entry): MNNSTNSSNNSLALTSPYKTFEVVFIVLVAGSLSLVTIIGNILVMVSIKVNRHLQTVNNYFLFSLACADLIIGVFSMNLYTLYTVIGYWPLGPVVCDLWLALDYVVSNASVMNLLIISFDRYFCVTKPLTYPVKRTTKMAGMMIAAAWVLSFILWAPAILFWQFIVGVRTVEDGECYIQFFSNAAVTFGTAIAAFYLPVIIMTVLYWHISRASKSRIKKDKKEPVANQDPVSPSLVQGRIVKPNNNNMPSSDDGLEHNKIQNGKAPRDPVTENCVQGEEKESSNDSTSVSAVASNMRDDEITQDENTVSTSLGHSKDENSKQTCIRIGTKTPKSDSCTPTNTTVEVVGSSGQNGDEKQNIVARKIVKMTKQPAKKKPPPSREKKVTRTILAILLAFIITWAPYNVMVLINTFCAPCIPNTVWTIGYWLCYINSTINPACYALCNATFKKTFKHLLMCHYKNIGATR
How it was run: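 Antagonist mode in a β-arrestin PathHunter format. Kb was determined in the presence of an EC80 concentration of the agonist oxotremorine.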

[2] = target: T2, Alpha-2C adrenergic receptor (Homo sapiens) (UniProt P18825); assay: Activity at adrenergic alpha2C receptor (unknown origin) at 10 uM
T2 sequence (whole entry): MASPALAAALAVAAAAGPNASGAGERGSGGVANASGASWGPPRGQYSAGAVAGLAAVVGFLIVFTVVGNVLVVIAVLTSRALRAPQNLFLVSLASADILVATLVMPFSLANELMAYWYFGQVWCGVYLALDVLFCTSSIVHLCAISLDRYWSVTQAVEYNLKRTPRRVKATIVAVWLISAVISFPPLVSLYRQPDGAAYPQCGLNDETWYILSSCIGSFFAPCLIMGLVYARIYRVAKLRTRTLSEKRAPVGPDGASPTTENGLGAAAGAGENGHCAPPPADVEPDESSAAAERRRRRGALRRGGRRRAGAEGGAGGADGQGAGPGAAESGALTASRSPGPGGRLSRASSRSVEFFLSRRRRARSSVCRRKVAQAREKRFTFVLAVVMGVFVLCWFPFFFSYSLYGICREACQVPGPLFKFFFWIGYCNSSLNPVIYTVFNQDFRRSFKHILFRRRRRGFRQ

[3] = target: T3, Alpha-2A adrenergic receptor (Homo sapiens) (UniProt P08913); assay: Activity at adrenergic alpha2A receptor (unknown origin) at 10 uM
T3 sequence (whole entry): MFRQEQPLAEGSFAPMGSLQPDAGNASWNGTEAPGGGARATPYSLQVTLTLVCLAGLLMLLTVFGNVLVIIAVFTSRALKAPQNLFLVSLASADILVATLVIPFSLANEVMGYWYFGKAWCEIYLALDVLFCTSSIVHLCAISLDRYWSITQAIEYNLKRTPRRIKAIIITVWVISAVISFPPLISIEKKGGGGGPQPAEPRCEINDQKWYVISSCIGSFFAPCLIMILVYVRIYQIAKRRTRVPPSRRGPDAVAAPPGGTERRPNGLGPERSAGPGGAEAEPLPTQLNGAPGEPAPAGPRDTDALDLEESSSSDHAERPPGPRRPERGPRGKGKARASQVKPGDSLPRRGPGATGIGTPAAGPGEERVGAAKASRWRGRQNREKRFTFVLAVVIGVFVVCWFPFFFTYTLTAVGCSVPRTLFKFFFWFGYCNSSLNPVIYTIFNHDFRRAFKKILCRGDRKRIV

[4] = target: D(2) dopamine receptor (Homo sapiens) (UniProt P14416); assay: Activity at dopamine D2S receptor (unknown origin) at 10 uM
[5] = target: D(3) dopamine receptor (Homo sapiens) (UniProt P35462); assay: Activity at dopamine D3 receptor (unknown origin) at 10 uM
[6] = target: T4, D(4) dopamine receptor (Homo sapiens) (UniProt P21917); assay: Activity at dopamine D4 receptor (unknown origin) at 10 uM
T4 sequence (whole entry): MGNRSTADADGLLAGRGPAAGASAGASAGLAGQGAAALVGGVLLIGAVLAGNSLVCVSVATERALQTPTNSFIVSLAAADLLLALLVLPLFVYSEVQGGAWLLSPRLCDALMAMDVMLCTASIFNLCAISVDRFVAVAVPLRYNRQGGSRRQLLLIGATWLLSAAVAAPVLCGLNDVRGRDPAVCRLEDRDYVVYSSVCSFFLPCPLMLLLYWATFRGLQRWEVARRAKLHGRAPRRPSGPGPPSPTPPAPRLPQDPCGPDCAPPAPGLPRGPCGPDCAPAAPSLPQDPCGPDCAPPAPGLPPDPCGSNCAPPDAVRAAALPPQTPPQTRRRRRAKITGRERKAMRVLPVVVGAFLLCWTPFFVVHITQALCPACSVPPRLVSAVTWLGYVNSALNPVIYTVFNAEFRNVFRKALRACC

[7] = target: Histamine H1 receptor (Homo sapiens) (UniProt P35367); assay: Activity at histamine H1 receptor (unknown origin) at 10 uM
[8] = system: MDCK; assay: Efflux ratio of permeability from basolateral to apical over apical to basolateral side in MDCK cells expressing human MDR1; details: dog
[9] = target: T5, Growth hormone secretagogue receptor type 1 (Homo sapiens, UniProt Q92847); assay: Inverse agonist activity at human ghrelin receptor expressed in HEK293 cells assessed as inhibition of ghrelin-induced europium-labeled GTP-gamma-S binding by DELFIA; assay type: cell-based
How it was run: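 GTP-γ-S functional assay run in agonist/antagonist/inverse-agonist mode. Minimum percent effect is reported, with negative values denoting inverse agonism. Values are geometric means ± standard error of ≥3 measurements unless noted.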

[10] = target: T5, Growth hormone secretagogue receptor type 1; assay: Displacement of [125I]ghrelin from human ghrelin receptor expressed in HEK293 cells after 8 hrs by scintillation proximity assay; assay type: cell-based
How it was run: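 Human ghrelin receptor binding measured by scintillation proximity assay. Values are geometric means of at least 3 measurements, unless noted otherwise.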

[11] = species on record: Homo sapiens; assay: Selectivity ratio of pKb for muscarinic M2 receptor (unknown origin) expressed in CHO-K1 CHRM2 beta-arrestin cells to Ki for human ghrelin receptor expressed; assay type: cell-based
How it was run: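 Ratio of the M2 Kb (β-arrestin PathHunter antagonist format, EC80 oxotremorine) over the human ghrelin receptor functional Ki (GTP-γ-S assay).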

[12] = Apparent intrinsic clearance in human liver microsomes; assay type: ADME; details: read-out: CLH
How it was run: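 Apparent intrinsic clearance in human liver microsomes, expressed as mL/min/kg. Values are uncorrected for fraction unbound.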

[13] = Apparent permeability of the compound in MDCK2 cells; assay type: ADME, cell-based, Canis lupus familiaris, MDCK-II; details: dog, mdck
How it was run: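 Passive permeability (Papp, 10–6 cm/s) measured in low-efflux MDCKII cells.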

[14] = target: Voltage-gated inwardly rectifying potassium channel KCNH2 (Homo sapiens, UniProt Q12809); assay: Inhibition of human ERG
[15] = target: T6, 5-hydroxytryptamine receptor 2B (Homo sapiens, UniProt P41595); assay: Inhibition of 5HT2B receptor (unknown origin)
[16] = target: T6, 5-hydroxytryptamine receptor 2B; assay: Agonist activity at 5HT2B receptor (unknown origin)
[17] = target: T6, 5-hydroxytryptamine receptor 2B; assay: Antagonist activity at 5HT2B receptor (unknown origin)
[18] = Oral absorption in portal vein cannulated rat at 10 mg/kg, po; assay type: ADME, organism-based; set-up: dose 10 mg/kg, route oral; details: in vivo

T5 sequence (Q92847 whole entry): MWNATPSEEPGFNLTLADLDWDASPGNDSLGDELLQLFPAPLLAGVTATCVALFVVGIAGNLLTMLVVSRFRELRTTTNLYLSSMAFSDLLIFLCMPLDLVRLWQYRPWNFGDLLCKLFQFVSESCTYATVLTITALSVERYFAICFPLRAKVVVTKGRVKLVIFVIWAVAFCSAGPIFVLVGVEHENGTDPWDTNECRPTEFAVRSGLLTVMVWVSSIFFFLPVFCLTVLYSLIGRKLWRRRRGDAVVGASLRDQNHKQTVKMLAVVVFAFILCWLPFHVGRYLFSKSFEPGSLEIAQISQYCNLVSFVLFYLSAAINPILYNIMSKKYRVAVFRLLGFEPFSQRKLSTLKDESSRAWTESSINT
T6 sequence (P41595 whole entry): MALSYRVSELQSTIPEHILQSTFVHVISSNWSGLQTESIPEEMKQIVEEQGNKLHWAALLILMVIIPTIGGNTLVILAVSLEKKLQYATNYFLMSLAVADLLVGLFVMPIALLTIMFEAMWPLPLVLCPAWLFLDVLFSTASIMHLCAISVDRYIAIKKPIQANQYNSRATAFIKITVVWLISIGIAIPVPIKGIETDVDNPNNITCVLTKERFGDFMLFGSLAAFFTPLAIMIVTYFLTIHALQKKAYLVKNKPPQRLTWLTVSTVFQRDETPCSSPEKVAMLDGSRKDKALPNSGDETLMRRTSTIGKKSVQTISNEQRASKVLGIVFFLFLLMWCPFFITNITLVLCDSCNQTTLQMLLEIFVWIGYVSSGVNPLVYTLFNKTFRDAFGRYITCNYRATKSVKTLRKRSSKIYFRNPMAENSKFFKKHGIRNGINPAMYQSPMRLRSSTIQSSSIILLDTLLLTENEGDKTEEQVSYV
Chain of Histamine H1 receptor (Homo sapiens) (P35367 whole entry): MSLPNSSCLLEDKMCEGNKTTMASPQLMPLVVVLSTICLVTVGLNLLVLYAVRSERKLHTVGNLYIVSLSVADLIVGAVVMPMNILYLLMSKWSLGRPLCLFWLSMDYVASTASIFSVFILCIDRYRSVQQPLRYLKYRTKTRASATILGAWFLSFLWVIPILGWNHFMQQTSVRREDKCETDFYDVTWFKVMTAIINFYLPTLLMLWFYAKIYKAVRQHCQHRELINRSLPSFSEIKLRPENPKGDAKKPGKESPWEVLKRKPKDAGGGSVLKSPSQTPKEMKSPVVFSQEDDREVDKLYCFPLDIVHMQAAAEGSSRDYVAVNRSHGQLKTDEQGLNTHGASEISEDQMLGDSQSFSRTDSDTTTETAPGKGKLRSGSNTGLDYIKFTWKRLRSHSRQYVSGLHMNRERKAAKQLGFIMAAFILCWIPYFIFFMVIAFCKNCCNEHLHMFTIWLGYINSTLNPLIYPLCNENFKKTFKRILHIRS
Chain of D(3) dopamine receptor (Homo sapiens) (P35462 whole entry): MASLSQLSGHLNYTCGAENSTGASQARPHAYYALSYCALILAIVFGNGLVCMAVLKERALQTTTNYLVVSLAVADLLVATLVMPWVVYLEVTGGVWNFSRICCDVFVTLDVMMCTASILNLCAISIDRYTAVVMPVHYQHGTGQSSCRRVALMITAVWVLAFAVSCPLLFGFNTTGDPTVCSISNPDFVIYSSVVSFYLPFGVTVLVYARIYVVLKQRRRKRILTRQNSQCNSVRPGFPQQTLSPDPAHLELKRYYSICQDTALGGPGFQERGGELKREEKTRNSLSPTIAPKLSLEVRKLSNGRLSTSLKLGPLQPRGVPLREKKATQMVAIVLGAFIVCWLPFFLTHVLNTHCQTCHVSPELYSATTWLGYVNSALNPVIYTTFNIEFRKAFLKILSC
Chain of Voltage-gated inwardly rectifying potassium channel KCNH2 (Q12809 whole entry): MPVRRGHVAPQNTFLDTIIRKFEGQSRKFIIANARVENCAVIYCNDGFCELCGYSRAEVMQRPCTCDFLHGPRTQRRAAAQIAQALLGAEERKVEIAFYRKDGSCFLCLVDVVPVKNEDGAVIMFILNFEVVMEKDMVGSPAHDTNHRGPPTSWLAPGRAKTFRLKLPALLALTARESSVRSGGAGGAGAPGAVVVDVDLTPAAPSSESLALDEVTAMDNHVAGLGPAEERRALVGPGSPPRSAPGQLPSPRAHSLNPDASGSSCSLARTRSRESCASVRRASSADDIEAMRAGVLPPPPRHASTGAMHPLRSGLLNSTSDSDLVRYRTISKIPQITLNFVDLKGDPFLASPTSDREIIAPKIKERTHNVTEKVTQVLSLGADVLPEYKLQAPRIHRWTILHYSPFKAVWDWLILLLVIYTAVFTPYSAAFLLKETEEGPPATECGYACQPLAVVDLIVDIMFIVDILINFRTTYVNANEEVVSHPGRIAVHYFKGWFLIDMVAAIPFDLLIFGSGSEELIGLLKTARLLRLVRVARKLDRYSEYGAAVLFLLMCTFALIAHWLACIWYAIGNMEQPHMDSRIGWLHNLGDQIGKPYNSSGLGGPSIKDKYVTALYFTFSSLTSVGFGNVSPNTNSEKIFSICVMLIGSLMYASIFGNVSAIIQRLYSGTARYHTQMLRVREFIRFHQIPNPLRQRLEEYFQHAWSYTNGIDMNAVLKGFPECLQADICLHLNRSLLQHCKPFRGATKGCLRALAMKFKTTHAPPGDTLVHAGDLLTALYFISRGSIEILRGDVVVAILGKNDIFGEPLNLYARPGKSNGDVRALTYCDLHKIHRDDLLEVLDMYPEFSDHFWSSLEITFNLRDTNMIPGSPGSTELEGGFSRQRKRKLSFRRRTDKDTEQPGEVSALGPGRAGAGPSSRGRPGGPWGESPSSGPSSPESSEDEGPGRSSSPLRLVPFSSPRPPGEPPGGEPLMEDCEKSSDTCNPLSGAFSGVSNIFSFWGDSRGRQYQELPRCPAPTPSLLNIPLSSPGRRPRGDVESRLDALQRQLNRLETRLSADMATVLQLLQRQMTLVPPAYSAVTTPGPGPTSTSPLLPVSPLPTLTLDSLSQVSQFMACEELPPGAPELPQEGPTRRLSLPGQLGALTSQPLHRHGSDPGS
Chain of D(2) dopamine receptor (Homo sapiens) (P14416 whole entry): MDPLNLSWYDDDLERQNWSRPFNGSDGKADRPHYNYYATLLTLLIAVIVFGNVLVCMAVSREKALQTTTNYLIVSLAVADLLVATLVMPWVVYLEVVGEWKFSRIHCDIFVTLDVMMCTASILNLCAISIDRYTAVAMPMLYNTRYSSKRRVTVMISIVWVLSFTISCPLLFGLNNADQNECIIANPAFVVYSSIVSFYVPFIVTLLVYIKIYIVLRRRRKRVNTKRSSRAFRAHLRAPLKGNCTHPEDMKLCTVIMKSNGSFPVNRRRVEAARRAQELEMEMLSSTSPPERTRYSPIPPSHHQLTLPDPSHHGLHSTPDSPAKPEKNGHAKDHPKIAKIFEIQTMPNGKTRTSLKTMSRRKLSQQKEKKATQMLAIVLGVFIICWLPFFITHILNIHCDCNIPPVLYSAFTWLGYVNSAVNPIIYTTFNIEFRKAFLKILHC

Row | pKb [1] | Ratio [8] | Ki [9] [µM] | CLint scaled [12] [L/h/kg] | Papp [13] [nm/s] | SMILES | Ratio [11] | other results
1 | 5.94 | – | – | – | – | COc1ccc(CC(=O)N2CCC3(CC2)CN([C@@H]2CCc4cc(-c5ncccn5)ccc42)C3)cc1 | – | Activity [2]: Active; Activity [3]: Active; Activity [4]: Active; Activity [5]: Active; Activity [6]: Active; Activity [7]: Active
2 | 6.48 | > 18.2 | – | – | – | Cc1cn2cc(CC(=O)N3CCC4(CC3)CN([C@@H]3CCc5cc(-c6ccc(C(N)=O)nc6)ccc53)C4)nc2s1 | – | –
3 | 5.66 | – | – | – | – | COc1ccc(CC(=O)N2CCC3(CC2)CN([C@@H]2CCc4cc(-c5cc(C)ncn5)ccc42)C3)nc1 | – | –
4 | 5.86 | – | 0.0851 | – | – | COc1ccc(CC(=O)N2CCC3(CC2)CN([C@@H]2CCc4cc(-c5ncc(C)cn5)ccc42)C3)nc1 | – | –
5 | 6.18 | – | 0.0251 | – | – | COc1ccc(CC(=O)N2CCC3(CC2)CN([C@@H]2CCc4cc(-c5ncccn5)ccc42)C3)nc1 | – | –
6 | 5.71 | 7.2 | 0.00661 | 1.26 | 50 | Cc1cc(-c2ccc3c(c2)CC[C@H]3N2CC3(CCN(C(=O)Cc4cn5cc(C)sc5n4)CC3)C2)ncn1 [PF-5190457] | 266 | Ki [10]: 0.00661 µM; IC50 [14]: 6.9 µM; IC50 [15]: 3.7 µM; Activity [16]: inactive; inhibition [17]: inactive; Fa [18]: 100%
7 | 6.41 | 5.4 | 0.00661 | 1.08 | 110 | Cc1cn2cc(CC(=O)N3CCC4(CC3)CN([C@@H]3CCc5cc(-c6ncccn6)ccc53)C4)nc2s1 | 47 | Ki [10]: 0.00457 µM
8 | 6.08 | 5.4 | – | 4.92 | 150 | COc1ccc(CC(=O)N2CCC3(CC2)CN([C@@H]2CCc4cc(-c5ccncn5)ccc42)C3)nc1 | – | –
9 | 6.09 | 3.7 | 0.0501 | 1.02 | 100 | COc1ccc(CC(=O)N2CCC3(CC2)CN([C@@H]2CCc4cc(-c5nccc(C)n5)ccc42)C3)nc1 | 20 | –
